Assay [1] is described as follows: Inhibition of acid-induced fibrillogenesis of human Transthyretin Y78F mutant expressed in Escherichia coli BL21 (DE3) cells assessed as inhibition of fibril formation incubated for 30 mins by kinetic turbidimetric assay. The gist of the method:
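TTR-Y78F in 20 mM K phosphate, 100 mM KCl, 1 mM EDTA, pH 7.6, preincubated with inhibitor 0–40 μM (final 5% DMSO) 30 min at 37 °C with shaking. Acidified with 400 mM KAcO/100 mM KCl/1 mM EDTA pH 4.2 to final 0.4 mg/mL TTR. A340 read at 1-min intervals for 1.5 h at 37 °C. Initial rates fitted to v0 = A + B·e^(−C[I]) to give IC50.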

Assay [2] is filed under the species Homo sapiens. The assay can be described thus: Inhibition of acid-induced fibrillogenesis of human Transthyretin Y78F mutant expressed in Escherichia coli BL21 (DE3) cells assessed as reduction in fibril formation at 40 uM incubated for 30 mins by kinetic turbidimetric assay relative to control. The gist of the method:
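TTR-Y78F (final 0.4 mg/mL) preincubated 30 min at 37 °C with ligand up to 40 μM in 5% DMSO at pH 7.6. Aggregation triggered by pH 4.2 acetate buffer, then A340 followed for 1.5 h at 37 °C. From the exponential fit of initial rate versus concentration, RA% is the reduction in initial rate at high inhibitor concentration relative to no inhibitor.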

`O=C(O)c1cc(-c2ccc(F)cc2F)cc(I)c1O`: in assay [1], the 50% inhibitory concentration (IC50) is 4.2 µM. The inhibition in assay [2] was 94%.

In the case of `COC(=O)CCNC(=O)c1cc(-c2c(F)cc(F)cc2Cl)cc(I)c1O`, the half-maximal inhibitory concentration (IC50) in assay [1] came out at 3.7 µM. The inhibition in assay [2] came to 90%.

Take `COc1cc(F)ccc1-c1cc(I)c(O)c(C(=O)O)c1`: the 50% inhibitory concentration (IC50) in assay [1] turned out to be 5.3 µM. Further, in assay [2], the inhibition came to 90.3%.

Consider `O=C(O)c1cc(-c2c(F)cc(F)cc2Cl)ccc1O`, for which, in assay [1], the IC50 stood at 7.2 µM. In addition, the inhibition in assay [2] is 89.1%.

As to `COC(=O)[C@@H](C)NC(=O)c1cc(-c2c(F)cc(F)cc2Cl)cc(I)c1O`, the concentration for half-maximal inhibition (IC50) in assay [1] came out at 6 µM. In addition, in assay [2], the inhibition worked out at 89%.

`O=C(O)c1cc(-c2c(F)cc(F)cc2Cl)cc(Br)c1O`: the IC50 in assay [1] amounted to 3.6 µM. Further, the inhibition in assay [2] was 89%.

For the compound `O=C(O)c1cc(-c2ccc(F)cc2C(F)(F)F)ccc1O`, the half-maximal inhibitory concentration (IC50) in assay [1] came to 23.1 µM. For the same compound, the inhibition in assay [2] came out at 60.4%.

For the compound `CCOc1cc(F)ccc1-c1ccc(O)c(C(=O)O)c1`, the half-maximal inhibitory concentration (IC50) in assay [1] came to 6.1 µM. Moreover, in assay [2], the inhibition was 88.8%.

Take `CCOc1cc(F)ccc1-c1cc(Br)c(O)c(C(=O)O)c1`: in assay [1], the IC50 is 4.3 µM. In assay [2], the inhibition came to 89.9%.

For `O=C(O)c1cc(-c2c(F)cc(F)cc2Cl)cc(I)c1O`, in assay [1], the IC50 came out at 4.6 µM. Besides, the inhibition in assay [2] was found to be 91%.

As for `O=C(O)c1cc(-c2ccc(Cl)cc2F)ccc1O`, the IC50 in assay [1] was found to be 21.7 µM. The inhibition in assay [2] came out at 77.3%.

For the compound `O=C(O)c1cc(-c2ccc(F)cc2C(F)(F)F)cc(I)c1O`, in assay [1], the IC50 was 7.2 µM. In addition, the inhibition in assay [2] was determined as 87%.

As to `CCOc1cc(F)ccc1-c1cc(I)c(O)c(C(=O)O)c1`, in assay [1], the IC50 was found to be 5.1 µM. The inhibition in assay [2] amounted to 91.1%.

In the case of `COc1cc(F)ccc1-c1cc(Br)c(O)c(C(=O)O)c1`, the 50% inhibitory concentration (IC50) in assay [1] was found to be 5.2 µM. Moreover, the inhibition in assay [2] was found to be 95.5%.

As for `COc1cc(F)ccc1-c1ccc(O)c(C(=O)O)c1`, in assay [1], the half-maximal inhibitory concentration (IC50) was found to be 6 µM. Also, the inhibition in assay [2] worked out at 87.8%.

Consider `O=C(O)c1cc(-c2ccc(Cl)cc2F)cc(I)c1O`, for which the IC50 in assay [1] was determined as 3.9 µM. For the same compound, in assay [2], the inhibition turned out to be 88.5%.

A word on the IC50: it is the concentration that inhibits the measured activity by half. As a reminder, the inhibition is the percentage by which the read-out fell short of the control.
